The list is not random: actives were taken first. Their share in the collection is about 2.3%.
PLC-gamma1 inh: PLC-gamma1 enzyme inhibitors, primary screen, biochemical, fluorescence, purified enzyme | 1-phosphatidylinositol 4,5-bisphosphate phosphodiesterase gamma-1 (Homo sapiens), P19174 | fluorogenic substrate | inhibition, % at 12.2 µM | 370,000 compounds, 0.84% hits | AID 720700, 2013
ADAM17 inh: ADAM17 inhibitors, primary screen, biochemical, QFRET. Disintegrin and metalloproteinase domain-containing protein 17 (Homo sapiens), P78536. recombinant ADAM17, EDANS/DABCYL FRET peptide cleavage. inhibition, % at 6.95 µM. 370,000 compounds, 0.83% hits. AID 720648, 2013;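 active = inhibition above the mean of compounds lying between control limits plus 3 SD, set per campaign, cut at about 8.5% in these data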
ADAM10 inh: human ADAM10 inhibitors, primary screen, biochemical, QFRET, HTS; recombinant ADAM10, EDANS/DABCYL FRET peptide cleavage, 3 h; inhibition, % at 7 µM; 370,000 compounds, 0.62% hits;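 active = inhibition above a per-campaign cutoff equal to the mean of compounds falling between control-based bounds plus 3 SD, cut at about 20% in these data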
PLCb3 inh: human PLC-beta3 inhibitors, primary screen, biochemical, fluorescence | 1-phosphatidylinositol 4,5-bisphosphate phosphodiesterase beta-3 (Homo sapiens), Q01970 | Purified PLC-beta3, fluorogenic substrate | inhibition, % at 12.2 µM | 370,000 compounds, 0.18% hits | AID 720704, 2013; in the data active = inhibition above about 11%
Tb MetRS inh: T. brucei MetRS inhibitors, primary screen, biochemical, luminescence; methionyl-tRNA synthetase (Trypanosoma brucei brucei); purified T. brucei MetRS, ATP depletion, Kinase-Glo luminescence; inhibition, % at 11.9 µM; 360,000 compounds, 0.4% hits; AID 624268, 2012;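 active = inhibition above a per-plate cutoff of the control wells' mean inhibition plus 3 SD, cut at about 5.5% in these data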
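technique = Kinase-Glo luminescence, ATP depletion format | system = purified MetRS (methionyl-tRNA synthetase) enzyme from Trypanosoma brucei | timing = 15 min preincubation, 2 h reaction, all 25 °C | evaluation = percent inhibition versus plate control medians | dosing = single dose, 11.9 µM final nominal, 0.9% final DMSO | also added = substrates ATP, L-methionine and bulk Escherichia coli tRNA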
PLCg1 ctr: PLC-gamma1 enzyme inhibitors, counter-screen for PLC-beta3 inhibitor project, biochemical, fluorescence. inhibition, % at 12.3 µM. purified PLC-gamma1, fluorogenic substrate. shares compounds with PLC-gamma1 inh. 3,300 compounds, 3.1% hits
PLCbeta3 conf: PLC-beta3 inhibitor confirmation, biochemical, fluorescence, purified enzyme. 3,300 compounds, 1% hits. inhibition, % at 12.3 µM. fluorogenic substrate fluorescence. AID 743261, 2014. shares compounds with PLC-gamma1 inh; in the data active = inhibition above about 11%
Each line names hits and unclear results; the compound was inactive in the other large screens (follow-up assays come after a bar, where shown). Cut-off read from the data, not from the text of the source, unless noted: active = inhibition above about 9.5%; inactive = the rest.

CC1(C)CN=C(NCc2ccccc2Cl)S1	PLC-gamma1 inh 12.2 | PLCg1 ctr inactive | PLCbeta3 conf inactive
O=C(NC(CCC(O)CO)P(=O)(Oc1ccccc1)Oc1ccccc1)OCc1ccccc1 (stereo unspecified)	none (no result: Tb MetRS inh)
COc1cc2c(c3oc4cccc(O)c4c(=O)c13)[C@@H]1C=CO[C@@H]1O2	none (no result: Tb MetRS inh)
CC(NC(=O)OCc1ccccc1)P(=O)(Oc1ccccc1)Oc1ccccc1 (stereo unspecified)	none (no result: Tb MetRS inh)
Nc1ncnc2c1ncn2[C@@H]1O[C@H](COP(=O)(O)CP(=O)(O)O)[C@@H](O)[C@H]1O	PLC-gamma1 inh 73 | PLCg1 ctr 79 | PLCbeta3 conf inactive
C1CN(P2(N3CC3)=NP(N3CC3)(N3CC3)=NP(N3CC3)(N3CC3)=N2)CCO1 (stereo unspecified)	none
CCC(=NCc1ccco1)c1c(O)n(C2CCCCC2)c(=O)[nH]c1=O	PLCb3 inh 12 | PLCg1 ctr inactive | PLCbeta3 conf 21
CC1CCC/C=C/C2CC(O)CC2C(O)/C=C/C(=O)O1 (stereo unspecified)	PLC-gamma1 inh 15 | PLCg1 ctr inactive | PLCbeta3 conf inactive
CN1C(=O)C(Cc2nc3ccccc3c(=O)n2-c2ccccc2)c2ccccc21 (stereo unspecified)	none
N#Cc1ccc(C(=O)N2Cc3cnnn3-c3ccccc3C2C#N)cc1 (stereo unspecified)	none
O=P(/C(=N/O)N1CCCCC1)(N1CCOCC1)N1CCOCC1	PLC-gamma1 inh 9.6 | PLCg1 ctr inactive | PLCbeta3 conf inactive
C[C@H]1CCC/C=C/C2C[C@H](O)CC2[C@H](O)/C=C/C(=O)O1 (stereo partly specified)	none (no result: PLC-gamma1 inh, ADAM17 inh, ADAM10 inh, PLCb3 inh)
CC(C)C(C(=O)NC(C)(C)C)N1C(=O)CN=C(c2ccccc2)c2ccccc21 (stereo unspecified)	none (no result: Tb MetRS inh)
C=Cn1ccnc1P(=S)(c1ccn(C)c1)c1nccn1C=C	PLC-gamma1 inh 14 | PLCg1 ctr inactive | PLCbeta3 conf inactive
Brc1ccc2c(c1)-n1nncc1CNC2	none (no result: Tb MetRS inh)
O=C1NCN(c2ccccc2)C12CCN(C(c1cccc3ccccc13)c1nnnn1C1CCCCC1)CC2 (stereo unspecified)	PLC-gamma1 inh 12 | PLCg1 ctr inactive | PLCbeta3 conf inactive
N#CC1c2ccccc2-n2nncc2CN1S(=O)(=O)c1ccccc1 (stereo unspecified)	PLC-gamma1 inh 11 | PLCg1 ctr inactive | PLCbeta3 conf inactive
NC(=O)OCCCc1ccccc1	PLC-gamma1 inh 11 | PLCg1 ctr inactive | PLCbeta3 conf inactive
CCN(CC)CCCN=Cc1c(O)n(CCc2ccc(OC)c(OC)c2)c(=O)[nH]c1=O	PLC-gamma1 inh 18 | PLCg1 ctr inactive | PLCbeta3 conf inactive
O=C(N/N=C/c1c(O)n(-c2ccccc2)c(=S)[nH]c1=O)c1ccccc1	none
O=C1C(=O)c2ccccc2-c2ccccc21	PLC-gamma1 inh 57, Tb MetRS inh 38 | PLCg1 ctr 43 | PLCbeta3 conf inactive
c1ccc(-c2ccc(CN3Cc4ccccc4-n4nncc4C3)cc2)cc1	none
CC[C@H]1CN2CCC1C[C@@H]2[C@H](O)c1ccnc2ccc(OC)cc12 (stereo partly specified)	none
CN1CCN(CCOC2c3ccccc3CSc3ccc(Cl)cc32)CC1 (stereo unspecified)	PLC-gamma1 inh 12.5 | PLCg1 ctr inactive | PLCbeta3 conf inactive
O=C(NCCN1CCC2(CC1)C(=O)NCN2c1ccccc1)c1ccc(Cl)cc1	none (no result: Tb MetRS inh)
CC(Cl)(Cl)/C(=N/P(=S)(N1CCOCC1)N1CCOCC1)N1CCOCC1	none
COC(=O)C1=C(c2cccc(OCc3ccccc3)c2)C[C@@H]2CC[C@H]1N2C(=O)NCCOc1ccccc1	PLC-gamma1 inh 10 | PLCg1 ctr inactive | PLCbeta3 conf inactive
CC(C)(C)NC(=O)C1CN=C(c2ccccc2)c2cc(Cl)ccc2N1C(=O)C1CCC1 (stereo unspecified)	none (no result: Tb MetRS inh)
CC(=O)OC(C)(C)/C=C/C(=O)[C@](C)(O)C1[C@H](O)C[C@@]2(C)C3CC=C4C(C[C@H](O)C(=O)C4(C)C)[C@]3(C)C(=O)C[C@]12C (stereo partly specified)	none (no result: PLC-gamma1 inh, ADAM17 inh, ADAM10 inh, PLCb3 inh)
CN(C=O)CP(=O)(O)CN(C)C=O	PLC-gamma1 inh 13, PLCb3 inh 13 | PLCg1 ctr inactive | PLCbeta3 conf inactive
